Measurements published in ChEMBL document CHEMBL1137702, “Identification of hydrolytically stable and selective P2Y(1) receptor agonists” (Eur J Med Chem, 2009).
The source made the active and inactive calls. The calls are words filed in the database; no cut-off is given here.

molecular target: T1, Ectonucleoside triphosphate diphosphohydrolase 8 (Homo sapiens) (UniProt Q5MY95); test: Inhibition of human NTPDase 8 expressed in human 293T cells; format: cell-based
T1 sequence (whole entry): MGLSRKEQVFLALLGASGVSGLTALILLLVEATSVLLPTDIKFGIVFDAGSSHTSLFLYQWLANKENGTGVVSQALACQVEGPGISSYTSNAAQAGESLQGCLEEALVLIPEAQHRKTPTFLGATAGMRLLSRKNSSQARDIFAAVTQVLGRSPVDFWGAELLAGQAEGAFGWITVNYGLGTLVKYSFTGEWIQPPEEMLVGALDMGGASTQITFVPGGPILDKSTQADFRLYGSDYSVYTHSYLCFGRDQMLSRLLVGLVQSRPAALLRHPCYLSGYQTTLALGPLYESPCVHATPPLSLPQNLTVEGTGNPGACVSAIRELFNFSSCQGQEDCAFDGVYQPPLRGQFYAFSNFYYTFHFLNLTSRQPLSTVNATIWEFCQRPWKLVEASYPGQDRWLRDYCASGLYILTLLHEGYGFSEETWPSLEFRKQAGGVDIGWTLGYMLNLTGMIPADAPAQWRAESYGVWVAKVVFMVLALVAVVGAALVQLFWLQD

Compound	Activity
BP(=O)(OC[C@H]1O[C@@H](n2cnc3c(N)nc(SC)nc32)[C@H](O)[C@@H]1O)OP(=O)(O)CP(=O)(O)O (single isomer, unassigned; diastereomer B)	inactive
BP(=O)(OC[C@H]1O[C@@H](n2cnc3c(N)ncnc32)[C@H](O)[C@@H]1O)OP(=O)(O)CP(=O)(O)O (stereo not given in full)	inactive
BP(=O)(OC[C@H]1O[C@@H](n2cnc3c(N)nc(SC)nc32)[C@H](O)[C@@H]1O)OP(=O)(O)CP(=O)(O)O (single isomer, unassigned; diastereomer A)	inactive
BP(=O)(OC[C@H]1O[C@@H](n2cnc3c(N)ncnc32)[C@H](O)[C@@H]1O)OP(=O)(O)CP(=O)(O)O (single isomer, unassigned; diastereomer B)	inactive
CSc1nc(N)c2ncn([C@@H]3O[C@H](COP(=O)(O)OP(=O)(O)CP(=O)(O)O)[C@@H](O)[C@H]3O)c2n1	inactive

molecular target: T1, Ectonucleoside triphosphate diphosphohydrolase 8 (Homo sapiens); test: Activity of human NTPDase 8 expressed in human 293T cells assessed as drug hydrolysis at 100 uM after 20 mins relative to ATP; format: cell-based; parameters: scale not given: the % may be the effect or the level left
Method in brief: (§1)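 Human NTPDase1, 2, 3 or 8 in crude extracts of transfected 293T cells, pre-incubated 3 min at 37 °C in Tris-Ringer buffer pH 7.4. […] Untransfected-cell extract activity subtracted.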

Compound	Activity
BP(=O)(OC[C@H]1O[C@@H](n2cnc3c(N)nc(SC)nc32)[C@H](O)[C@@H]1O)OP(=O)(O)CP(=O)(O)O (single isomer, unassigned; diastereomer B)	3%
BP(=O)(OC[C@H]1O[C@@H](n2cnc3c(N)ncnc32)[C@H](O)[C@@H]1O)OP(=O)(O)CP(=O)(O)O (stereo not given in full)	2%
BP(=O)(OC[C@H]1O[C@@H](n2cnc3c(N)nc(SC)nc32)[C@H](O)[C@@H]1O)OP(=O)(O)CP(=O)(O)O (single isomer, unassigned; diastereomer A)	4%
BP(=O)(OC[C@H]1O[C@@H](n2cnc3c(N)ncnc32)[C@H](O)[C@@H]1O)OP(=O)(O)CP(=O)(O)O (single isomer, unassigned; diastereomer B)	< 1%
CSc1nc(N)c2ncn([C@@H]3O[C@H](COP(=O)(O)OP(=O)(O)CP(=O)(O)O)[C@@H](O)[C@H]3O)c2n1	7%

molecular target: T2, Ectonucleoside triphosphate diphosphohydrolase 3 (Homo sapiens) (UniProt O75355); test: Activity of human NTPDase 3 expressed in human 293T cells assessed as drug hydrolysis at 100 uM after 20 mins relative to ATP; format: cell-based; parameters: scale not given: the % may be the effect or the level left; method in brief: as §1
T2 sequence (whole entry): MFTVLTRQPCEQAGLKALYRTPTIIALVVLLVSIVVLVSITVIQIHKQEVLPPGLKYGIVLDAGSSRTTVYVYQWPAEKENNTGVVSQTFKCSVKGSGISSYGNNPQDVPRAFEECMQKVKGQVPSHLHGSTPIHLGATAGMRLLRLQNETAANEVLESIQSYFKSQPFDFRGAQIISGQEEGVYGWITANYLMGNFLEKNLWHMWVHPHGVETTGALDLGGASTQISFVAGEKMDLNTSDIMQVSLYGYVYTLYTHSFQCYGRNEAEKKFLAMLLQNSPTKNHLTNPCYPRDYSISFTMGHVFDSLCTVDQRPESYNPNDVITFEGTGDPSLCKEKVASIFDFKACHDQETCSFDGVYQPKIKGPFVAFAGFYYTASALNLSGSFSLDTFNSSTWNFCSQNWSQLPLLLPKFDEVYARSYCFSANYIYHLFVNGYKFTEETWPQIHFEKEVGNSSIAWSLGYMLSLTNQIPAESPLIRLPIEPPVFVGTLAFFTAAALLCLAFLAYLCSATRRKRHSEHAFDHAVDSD

Compound	Activity
BP(=O)(OC[C@H]1O[C@@H](n2cnc3c(N)nc(SC)nc32)[C@H](O)[C@@H]1O)OP(=O)(O)CP(=O)(O)O (single isomer, unassigned; diastereomer B)	2%
BP(=O)(OC[C@H]1O[C@@H](n2cnc3c(N)ncnc32)[C@H](O)[C@@H]1O)OP(=O)(O)CP(=O)(O)O (stereo not given in full)	0%
BP(=O)(OC[C@H]1O[C@@H](n2cnc3c(N)nc(SC)nc32)[C@H](O)[C@@H]1O)OP(=O)(O)CP(=O)(O)O (single isomer, unassigned; diastereomer A)	2%
BP(=O)(OC[C@H]1O[C@@H](n2cnc3c(N)ncnc32)[C@H](O)[C@@H]1O)OP(=O)(O)CP(=O)(O)O (single isomer, unassigned; diastereomer B)	6%
CSc1nc(N)c2ncn([C@@H]3O[C@H](COP(=O)(O)OP(=O)(O)CP(=O)(O)O)[C@@H](O)[C@H]3O)c2n1	7%

molecular target: T3, Ectonucleoside triphosphate diphosphohydrolase 2 (Homo sapiens) (UniProt Q9Y5L3); test: Inhibition of human NTPDase 2 expressed in human 293T cells; format: cell-based
T3 sequence (whole entry): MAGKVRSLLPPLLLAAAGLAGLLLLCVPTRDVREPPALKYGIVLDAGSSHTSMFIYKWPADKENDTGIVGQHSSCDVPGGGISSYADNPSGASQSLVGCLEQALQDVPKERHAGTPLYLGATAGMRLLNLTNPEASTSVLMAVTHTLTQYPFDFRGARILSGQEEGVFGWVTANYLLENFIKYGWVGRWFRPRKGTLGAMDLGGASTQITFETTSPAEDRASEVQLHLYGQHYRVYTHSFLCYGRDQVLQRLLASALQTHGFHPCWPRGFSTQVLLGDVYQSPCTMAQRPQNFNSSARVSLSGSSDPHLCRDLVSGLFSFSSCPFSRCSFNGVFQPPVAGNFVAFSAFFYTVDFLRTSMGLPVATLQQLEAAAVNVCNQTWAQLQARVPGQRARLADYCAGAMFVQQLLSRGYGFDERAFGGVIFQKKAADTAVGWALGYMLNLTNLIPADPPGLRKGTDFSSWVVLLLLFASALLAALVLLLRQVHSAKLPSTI

Compound	Activity
BP(=O)(OC[C@H]1O[C@@H](n2cnc3c(N)nc(SC)nc32)[C@H](O)[C@@H]1O)OP(=O)(O)CP(=O)(O)O (single isomer, unassigned; diastereomer B)	inactive
BP(=O)(OC[C@H]1O[C@@H](n2cnc3c(N)ncnc32)[C@H](O)[C@@H]1O)OP(=O)(O)CP(=O)(O)O (stereo not given in full)	inactive
BP(=O)(OC[C@H]1O[C@@H](n2cnc3c(N)nc(SC)nc32)[C@H](O)[C@@H]1O)OP(=O)(O)CP(=O)(O)O (single isomer, unassigned; diastereomer A)	inactive
BP(=O)(OC[C@H]1O[C@@H](n2cnc3c(N)ncnc32)[C@H](O)[C@@H]1O)OP(=O)(O)CP(=O)(O)O (single isomer, unassigned; diastereomer B)	inactive
CSc1nc(N)c2ncn([C@@H]3O[C@H](COP(=O)(O)OP(=O)(O)CP(=O)(O)O)[C@@H](O)[C@H]3O)c2n1	inactive

molecular target: T4, Ectonucleotide pyrophosphatase/phosphodiesterase family member 3 (Homo sapiens) (UniProt O14638); test: Activity of human NPP3 expressed in human 293T cells assessed as drug hydrolysis at 100 uM after 20 mins by reverse-phase HPLC relative to p-nitrophenyl-thymidine-5-monophosphate; format: cell-based; parameters: scale not given: the % may be the effect or the level left
T4 sequence (whole entry): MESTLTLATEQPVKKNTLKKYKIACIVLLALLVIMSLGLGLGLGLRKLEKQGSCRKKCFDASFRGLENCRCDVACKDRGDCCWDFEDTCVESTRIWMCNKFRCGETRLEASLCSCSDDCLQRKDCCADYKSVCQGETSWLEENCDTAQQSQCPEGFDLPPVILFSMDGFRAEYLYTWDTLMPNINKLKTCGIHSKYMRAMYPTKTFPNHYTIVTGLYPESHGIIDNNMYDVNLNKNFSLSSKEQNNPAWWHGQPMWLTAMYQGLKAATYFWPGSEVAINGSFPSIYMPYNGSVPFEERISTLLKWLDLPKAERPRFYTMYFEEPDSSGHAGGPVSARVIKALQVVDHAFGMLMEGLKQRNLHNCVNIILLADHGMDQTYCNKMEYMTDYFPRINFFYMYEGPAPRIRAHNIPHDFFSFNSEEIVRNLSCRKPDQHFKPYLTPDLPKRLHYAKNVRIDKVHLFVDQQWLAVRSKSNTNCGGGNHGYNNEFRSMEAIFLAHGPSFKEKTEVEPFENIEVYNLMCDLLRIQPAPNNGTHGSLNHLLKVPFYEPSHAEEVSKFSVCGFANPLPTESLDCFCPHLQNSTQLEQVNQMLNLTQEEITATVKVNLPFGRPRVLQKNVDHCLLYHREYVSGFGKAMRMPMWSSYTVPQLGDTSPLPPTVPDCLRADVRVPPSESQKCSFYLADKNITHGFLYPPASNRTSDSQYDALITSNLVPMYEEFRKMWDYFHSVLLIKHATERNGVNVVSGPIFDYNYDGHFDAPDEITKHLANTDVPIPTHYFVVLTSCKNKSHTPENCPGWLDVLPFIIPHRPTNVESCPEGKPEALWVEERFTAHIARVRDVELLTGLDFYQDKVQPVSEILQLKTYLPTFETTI
Method in brief: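 Crude extract of 293T cells transfected with human NPP1 or NPP3, pre-incubated 3 min at 37 °C in 1 mM CaCl2, 140 mM NaCl, 5 mM KCl, 50 mM Tris pH 8.5. Substrate at 100 µM final for 20 min, stopped in ice-cold perchloric acid and neutralized with KOH. Loss of analogue quantified by reverse-phase HPLC with ion-pair phosphate mobile phase pH 7.0. pnp-TMP (p-nitrophenol at 410 nm) served as the 100% reference.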

Compound	Activity
BP(=O)(OC[C@H]1O[C@@H](n2cnc3c(N)nc(SC)nc32)[C@H](O)[C@@H]1O)OP(=O)(O)CP(=O)(O)O (single isomer, unassigned; diastereomer B)	0%
BP(=O)(OC[C@H]1O[C@@H](n2cnc3c(N)ncnc32)[C@H](O)[C@@H]1O)OP(=O)(O)CP(=O)(O)O (stereo not given in full)	0%
BP(=O)(OC[C@H]1O[C@@H](n2cnc3c(N)nc(SC)nc32)[C@H](O)[C@@H]1O)OP(=O)(O)CP(=O)(O)O (single isomer, unassigned; diastereomer A)	9.9%
BP(=O)(OC[C@H]1O[C@@H](n2cnc3c(N)ncnc32)[C@H](O)[C@@H]1O)OP(=O)(O)CP(=O)(O)O (single isomer, unassigned; diastereomer B)	3%
CSc1nc(N)c2ncn([C@@H]3O[C@H](COP(=O)(O)OP(=O)(O)CP(=O)(O)O)[C@@H](O)[C@H]3O)c2n1	10%

molecular target: T4, Ectonucleotide pyrophosphatase/phosphodiesterase family member 3 (Homo sapiens); test: Inhibition of human NPP3 expressed in human 293T cells; format: cell-based

Compound	Activity
BP(=O)(OC[C@H]1O[C@@H](n2cnc3c(N)nc(SC)nc32)[C@H](O)[C@@H]1O)OP(=O)(O)CP(=O)(O)O (single isomer, unassigned; diastereomer B)	inactive
BP(=O)(OC[C@H]1O[C@@H](n2cnc3c(N)ncnc32)[C@H](O)[C@@H]1O)OP(=O)(O)CP(=O)(O)O (stereo not given in full)	inactive
BP(=O)(OC[C@H]1O[C@@H](n2cnc3c(N)nc(SC)nc32)[C@H](O)[C@@H]1O)OP(=O)(O)CP(=O)(O)O (single isomer, unassigned; diastereomer A)	inactive
BP(=O)(OC[C@H]1O[C@@H](n2cnc3c(N)ncnc32)[C@H](O)[C@@H]1O)OP(=O)(O)CP(=O)(O)O (single isomer, unassigned; diastereomer B)	inactive
CSc1nc(N)c2ncn([C@@H]3O[C@H](COP(=O)(O)OP(=O)(O)CP(=O)(O)O)[C@@H](O)[C@H]3O)c2n1	inactive
